Measured values as given in ChEMBL document CHEMBL1146492, “Cytotoxic constituents of the twigs and leaves of Aglaia rubiginosa” (J Nat Prod, 2004).

Key:
KB = test: Cytotoxicity against human KB cells; assay type: functional; conditions: for EC50: Homo sapiens, KB, read-out: ED50 (the source's name)
Procedure, shortened: (§1)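 Cytotoxicity was tested on a panel of human cancer cell lines following established protocols, with ED50 as the read-out. Extracts, fractions and isolates from twigs and leaves were run the same way.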

Col2 = test: Cytotoxicity against human Col2 cells; assay type: functional, cell-based; procedure, shortened: as §1
[1] = Cytotoxicity against HUVEC; assay type: cell-based; conditions: human, HUVEC cells; read-out: ED50 (the source's name)
LNCaP = test: Cytotoxicity against human LNCAP cells; assay type: functional; conditions: for EC50: Homo sapiens, LNCaP, read-out: ED50 (the source's name); procedure, shortened: as §1
Lu1 = test: Cytotoxicity against human Lu1 cells; assay type: functional; conditions: for EC50: Homo sapiens, Lu1, read-out: ED50 (the source's name); procedure, shortened: as §1
[2] = Cytotoxicity against human telomerase reverse transcriptase expressing human RPE1 cells; assay type: functional, TERT-RPE1; conditions: for EC50: Homo sapiens, RPE-1, read-out: ED50 (the source's name)
[3] = read-out: ED50 (the source's name)

Compound | ED50 (KB) [nM] | EC50 (Col2; read-out: EC50) [nM] | CC50 [1] [nM] | ED50 (LNCaP) [nM] | ED50 (Lu1) [nM] | ED50 [2] [nM] | EC50 (KB) [nM] | EC50 (Col2; [3]) [nM] | EC50 (LNCaP) [nM] | EC50 (Lu1) [nM] | EC50 [2] [nM]
C=C(C)[C@@H]1CC[C@]2(C)[C@H](CC[C@@H]3[C@@H]([C@]4(C)CC[C@H](C(C)(C)O)O4)CC[C@]32C)[C@@]1(C)CCC(=O)O [SHOREIC ACID] | > 1000 | > 1000 | > 1000 | > 1000 | > 1000 | > 1000 | – | – | – | – | –
O=C1C[C@@H](c2ccc(O)c(O)c2)Oc2cc(O)cc(O)c21 [ERIODICTYOL] | > 1000 | > 1000 | > 1000 | > 1000 | > 1000 | > 1000 | – | – | – | – | –
C=C(C)[C@@H]1CC[C@]2(C)[C@H](CC[C@@H]3[C@@H]([C@@](C)(O)C/C=C/C(C)(C)O)CC[C@]32C)[C@@]1(C)CCC(=O)O | > 1000 | > 1000 | > 1000 | > 1000 | > 1000 | > 1000 | – | – | – | – | –
CC(=O)O[C@H]1C(=O)[C@@]2(C)[C@H]([C@H](OC(=O)c3ccccc3)[C@]3(O)C[C@H](OC(=O)[C@H](O)[C@@H](NC(=O)c4ccccc4)c4ccccc4)C(C)=C1C3(C)C)[C@]1(OC(C)=O)CO[C@@H]1C[C@@H]2O [PACLITAXEL] | – | – | 105 | – | – | – | 0.4 | 46 | 5 | 2 | 23
COc1ccc(-c2oc3cc(OC)cc(O)c3c(=O)c2OC)cc1 | > 1000 | > 1000 | > 1000 | > 1000 | > 1000 | > 1000 | – | – | – | – | –
COC(=O)[C@H]1[C@@H](O)[C@@]2(O)c3c(OC)cc(OC)cc3O[C@@]2(c2ccc(OC)cc2)[C@@H]1c1ccccc1 [AGLAFOLIN] | – | – | 203 | – | – | – | 142 | 243 | 325 | 163 | 183
CC[C@@]1(O)C(=O)OCc2c1cc1n(c2=O)Cc2cc3ccccc3nc2-1 [CAMPTOTHECIN] | – | – | 258 | – | – | – | 22 | 57 | 28 | 29 | 230
O=C1C[C@@H](c2ccc(O)cc2)Oc2cc(O)cc(O)c21 [NARINGENIN] | > 1000 | > 1000 | > 1000 | > 1000 | > 1000 | > 1000 | – | – | – | – | –
C=C(C)[C@@H]1CC[C@]2(C)[C@H](CC[C@@H]3[C@@H]([C@@](C)(O)C/C=C/C(C)(C)O)CC[C@]32C)[C@@]1(C)CCC(=O)OC | > 1000 | > 1000 | > 1000 | > 1000 | > 1000 | > 1000 | – | – | – | – | –
COc1ccc([C@@]23Oc4cc(OC)cc(OC)c4[C@]2(O)[C@H](O)[C@H](C(=O)O)[C@H]3c2ccccc2)cc1 [ROCAGLOIC ACID] | – | – | 209 | – | – | – | 204 | 209 | 104 | 63 | 209
CC(C)=CC[C@@H](O)[C@@H](C)[C@H]1CC[C@H]2C3=CCC4[C@@H](O)[C@@H](O)CC[C@]4(C)[C@H]3CC[C@]12C (stereo partly drawn) | > 1000 | > 1000 | > 1000 | > 1000 | > 1000 | > 1000 | – | – | – | – | –
COc1ccc([C@@]23Oc4cc(OC)cc(OC)c4[C@]2(O)[C@H](OC(C)=O)C[C@H]3c2ccccc2)cc1 | – | – | 231 | – | – | – | 147 | 189 | 273 | 210 | 210
CC(C)(O)[C@@H]1CC[C@@](C)([C@H]2CC[C@]3(C)[C@@H]2CC[C@@H]2[C@@]4(C)CCC(=O)C(C)(C)[C@@H]4CC[C@]23C)O1 [CABRALEONE] | > 1000 | > 1000 | > 1000 | > 1000 | > 1000 | > 1000 | – | – | – | – | –
